Results taken from ChEMBL document CHEMBL4152256, “Structure-activity relationship of new antimalarial 1-aryl-3-susbtituted propanol derivatives: Synthesis, preliminary toxicity profiling, parasite life cycle stage studies, target exploration, and targeted delivery” (Eur J Med Chem, 2018).
Calls of active or inactive are those of the source. The calls are words filed in the database; no cut-off is given here.

How the values were obtained:
[1] = Genotoxicity in Salmonella typhimurium TA1535 harboring pSK1002 assessed as umu gene induction at 1 mg/ml in presence of Sprague-Dawley rat liver S9 fraction after by SOS/umu assay relative to control; format: toxicity, organism-based; settings: salmonella enterica subsp. enterica serovar typhimurium, read-out: FC
Plasmodium falciparum [2] = experiment: Binding affinity to Plasmodium falciparum GRP94 nucleotide binding domain at 0.5 mM by SYPRO orange dye based DSF analysis
How it was run: (§1)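 Recombinant P. falciparum Hsp90 or GRP94 nucleotide-binding domain (0.05–0.2 mg/mL, optimized per protein) in 25 mM HEPES pH 7.5, 250 mM NaCl. Compound final concentration was 0.5 mM, with SYPRO Orange at 1:1000. Samples were heated from 18 to 90 °C at 1 °C/min. Tm was taken as the Boltzmann-fit inflection point. ΔTm = Tm with ligand minus Tm without, and shifts beyond ±1 °C were counted significant.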

[3] = molecular target: T1, HSP90 (Plasmodium falciparum 3D7) (UniProt Q8IL32); experiment: Binding affinity to Plasmodium falciparum HSP90 nucleotide binding domain at 0.5 mM by SYPRO orange dye based DSF analysis; how it was run: as §1
T1 sequence (whole entry): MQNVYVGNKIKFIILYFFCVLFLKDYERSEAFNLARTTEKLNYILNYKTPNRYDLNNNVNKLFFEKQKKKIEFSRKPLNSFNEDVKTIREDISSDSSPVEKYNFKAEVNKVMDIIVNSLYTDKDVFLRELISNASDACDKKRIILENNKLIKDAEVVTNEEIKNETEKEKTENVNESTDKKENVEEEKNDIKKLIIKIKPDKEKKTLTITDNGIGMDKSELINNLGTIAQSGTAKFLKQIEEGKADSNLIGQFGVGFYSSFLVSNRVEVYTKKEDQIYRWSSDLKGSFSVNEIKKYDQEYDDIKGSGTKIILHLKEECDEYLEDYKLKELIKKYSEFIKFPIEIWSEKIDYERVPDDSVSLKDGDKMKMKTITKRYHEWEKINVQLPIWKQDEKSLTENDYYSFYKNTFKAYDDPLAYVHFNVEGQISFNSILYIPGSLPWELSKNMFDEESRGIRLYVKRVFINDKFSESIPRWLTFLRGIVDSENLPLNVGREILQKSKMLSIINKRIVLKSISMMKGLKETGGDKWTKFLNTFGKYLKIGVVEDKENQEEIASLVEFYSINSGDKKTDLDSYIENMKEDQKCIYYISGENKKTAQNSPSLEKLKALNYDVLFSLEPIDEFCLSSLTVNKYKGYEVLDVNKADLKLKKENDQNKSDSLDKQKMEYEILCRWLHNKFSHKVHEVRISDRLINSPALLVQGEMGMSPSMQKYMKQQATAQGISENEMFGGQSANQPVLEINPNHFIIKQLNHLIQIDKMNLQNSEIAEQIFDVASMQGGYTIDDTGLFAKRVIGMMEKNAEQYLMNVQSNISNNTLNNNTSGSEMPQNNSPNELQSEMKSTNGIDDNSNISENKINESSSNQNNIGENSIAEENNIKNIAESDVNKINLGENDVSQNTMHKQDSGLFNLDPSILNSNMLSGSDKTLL

Plasmodium falciparum [4] = experiment: Binding affinity to Plasmodium falciparum GRP94 nucleotide binding domain by SPR analysis
How it was run: (§2)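 Purified PfHsp90 and PfGRP94 nucleotide-binding domains were amine-coupled to a CM5 chip (3000 and 7000 RU, respectively), with a blank reference surface. Seven compound concentrations (0.4 nM–1 mM) were injected in triplicate at 30 µL/min, 25 °C, in random order. Running buffer: 10 mM HEPES pH 7.4, 150 mM NaCl, 0.005% P20, 1% DMSO, 2 mM MgCl2. Kd came from double-referenced sensorgrams.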

[5] = molecular target: T1, HSP90 (Plasmodium falciparum 3D7); experiment: Binding affinity to Plasmodium falciparum HSP90 nucleotide binding domain by SPR analysis; how it was run: as §2
[6] = Selectivity index, ratio of CC50 for human HepG2A16 cells to IC50 for GFP-fused Plasmodium berghei sporozoites infected in human HepG2A16 cells; format: toxicity, cell-based; settings: read-out: Ratio CC50/IC50
How it was run: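 HepG2-A16 cells were grown at 3 × 10^4 per well on collagen and infected with GFP P. berghei sporozoites (5 × 10^3 to 1 × 10^4 per well) from A. stephensi salivary glands. Compounds were added at infection, from 10 µg/mL top plus seven serial dilutions, and refreshed at 3 h and then every 24 h. After 40 h at 37 °C, EEFs were methanol-fixed, anti-Hsp70 immunolabelled and counted by high-content imaging. SI = HepG2 CC50 / liver-stage IC50.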

[7] = Genotoxicity in Salmonella typhimurium TA1535 harboring pSK1002 assessed as umu gene induction at 0.0005 mg/ml in absence of Sprague-Dawley rat liver S9 fraction after by SOS/umu assay relative to control; format: toxicity, organism-based; settings: salmonella enterica subsp. enterica serovar typhimurium, read-out: FC
[8] = Genotoxicity in Salmonella typhimurium TA1535 harboring pSK1002 assessed as umu gene induction at 0.0005 mg/ml in presence of Sprague-Dawley rat liver S9 fraction after by SOS/umu assay relative to control; format: toxicity, organism-based; settings: salmonella enterica subsp. enterica serovar typhimurium, read-out: FC
Plasmodium falciparum [9] = experiment: Antiplasmodial activity against Plasmodium falciparum 3D7 late stage forms infected in human non-washed human RBC containing full drug dosages by [3H]-hypoxanthine incorporation assay; format: functional, organism-based; settings: 3D7, Erythrocyte
Plasmodium falciparum [10] = experiment: (§3) Antiplasmodial activity against chloroquine-sensitive Plasmodium falciparum 3D7 ring forms infected in human RBC incubated for 15 mins followed by compound removal and further incubation for 48 hrs by [3H]-hypoxanthine incorporation assay; format: functional, organism-based; settings: 3D7, Erythrocyte
[11] = Drug encapsulation in liposomes assessed as encapsulation efficiency in citrate/phosphate buffered measured after buffer exchange with PBS by UV/Vis spectroscopy relative to untreated control; format: physicochemical; settings: artificial membrane
How it was run: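 Compound loaded into DSPC:cholesterol:DSPE-PEG2000-Mal:DOPE-Rho (84.5:10:5:0.5) liposomes using a citrate (pH 4.0)/PBS pH gradient. Drug measured by UV/vis after SDS disruption at each step: citrate liposomes, after buffer exchange to PBS (chloroquine added to preformed liposomes here), and after ultracentrifugation. Encapsulation efficiency = % of drug that is encapsulated out of total drug in the sample.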

Plasmodium falciparum [12] = experiment: Antiplasmodial activity against Plasmodium falciparum 3D7 ring stage forms infected in immunoliposome encapsulated compound pre-loaded human RBC by [3H]-hypoxanthine incorporation assay; format: functional, organism-based; settings: 3D7, Erythrocyte
[13] = Drug internalization in liposomes assessed as zeta potential at 500 uM in presence of pH 7.4 PBS buffer solution (reference value: -16.48 mV); format: physicochemical; settings: artificial membrane, pH 7.4, 500 µM
How it was run: (§4)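 Zeta potential of liposomes loaded with compound (500 µM drug per 10 mM lipid), measured in the pH 4.0 citrate hydration buffer and again after buffer exchange to PBS pH 7.4; drug-free liposomes of the same lipid composition served as reference.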

Plasmodium falciparum [14] = experiment: as §3, with “RBC using compound encapsulated in to immunoliposome targeted to GPA” for “RBC”; format: functional, organism-based; settings: 3D7, Erythrocyte
Plasmodium falciparum [15] = experiment: Ratio of IC50 for antiplasmodial activity against Plasmodium falciparum 3D7 late stage forms infected in immunoliposome encapsulated compound pre-loaded human RBC by [3H]-hypoxanthine incorporation assay to IC50 for antiplasmodial activity against Plasmodium falciparum 3D7 late stage forms infected in human non-washed human RBC containing full drug dosages by [3H]-hypoxanthine incorporation assay; format: functional
[16] = Drug internalization in liposomes assessed as zeta potential at 500 uM in presence of pH 4 citrate buffer solution (reference value: -2.73 mV); format: physicochemical; settings: artificial membrane, pH 4, 500 µM; how it was run: as §4

SMILES: COc1ccccc1C1=CCN(CCC(O)c2ccc(F)cc2)CC1 (configuration not stated)
- fold induction at 1 mg/ml [1]: 1

SMILES: COc1ccccc1N1CCN(CCC(O)c2ccc(F)c3ccccc23)CC1 (configuration not stated)
- Activity (Plasmodium falciparum [2]): inactive
- Activity [3]: inactive
- Activity (Plasmodium falciparum [4]): inactive
- Activity [5]: inactive

SMILES: OC(CCN1CCN(c2ccccc2C(F)(F)F)CC1)c1ccc(F)c2ccccc12 (stereo in doubt; 55)
- fold induction at 1 mg/ml [1]: 0.4

SMILES: OC(CCN1CCN(C(c2ccccc2)c2ccccc2)CC1)c1ccc(F)c2ccccc12 (configuration not stated)
- Activity (Plasmodium falciparum [2]): inactive
- Activity [3]: inactive
- Activity (Plasmodium falciparum [4]): inactive
- Activity [5]: inactive
- selectivity ratio [6]: 3.7

SMILES: OC(CCN1CCN(c2ccccc2C(F)(F)F)CC1)c1ccc(F)cc1 (configuration not stated)
- fold induction at 1 mg/ml [1]: 0.3

SMILES: N#Cc1ccc(N2CCC(NCCC(O)c3ccc(F)c4ccccc34)CC2)c(Cl)c1 (configuration not stated)
- Activity (Plasmodium falciparum [2]): inactive
- Activity [3]: inactive
- Activity (Plasmodium falciparum [4]): inactive
- Activity [5]: inactive
- selectivity ratio [6]: 2.3

SMILES: OC(CCN1CCN(C(c2ccccc2)c2ccccc2)CC1)c1ccc(F)c(F)c1 (configuration not stated)
- fold induction at 0.0005 mg/ml [7]: 0.7
- fold induction at 0.0005 mg/ml [8]: 1

SMILES: N#Cc1ccc(N2CCC(NCCC(O)c3ccc(F)c4ccccc34)CC2)c(Br)c1 (configuration not stated)
- Activity (Plasmodium falciparum [2]): inactive
- Activity [3]: inactive
- Activity (Plasmodium falciparum [4]): inactive
- Activity [5]: inactive

SMILES: N#Cc1ccc(N2CCC(NCCC(O)c3ccc(F)c4ccccc34)CC2)c(C(F)(F)F)c1 (stereo in doubt; 72)
- IC50 (Plasmodium falciparum [9]): 302 nM
- IC50 (Plasmodium falciparum [10]): 867 nM
- Activity [11]: 77.2%
- IC50 (Plasmodium falciparum [12]): 514 nM
- Activity [13]: -18.2 mV
- IC50 (Plasmodium falciparum [14]): 146 nM
- selectivity ratio [6]: 2.3
- Ratio IC50 (Plasmodium falciparum [15]): 1.5
- Activity [16]: 8.54 mV
